Where two headings read alike, the source gives them in different places.
Columns and labels:
[1] = semaglutide; cited from earlier work
[2] = assay type: in vivo, human; conditions: for AUC0–168h,sema,SS estimated race ratio [95% CI] (Japanese/Caucasian) / Cmax,sema,SS estimated race ratio [95% CI] (Japanese/Caucasian): steady state
Method in brief: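 Healthy Japanese or Caucasian men, s.c. once weekly with stepwise escalation from 0.25 mg. Plasma drug measured by validated LC–MS/MS. Dense sampling 0–168 h after first dose and 0–840 h after last dose (day 84), with pre-dose troughs from day 7 to 84. AUC0–168h by linear trapezoidal method at actual times. Racc,DC = (AUC_SS/last dose)/(AUC_SD/first dose). Log values fitted by linear normal model (race, dose, race×dose) and back-transformed to ratios with 95% CI.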

[3] = assay type: in vivo, human; conditions: for Gastrointestinal disorders, proportion of subjects / Adverse events, proportion of subjects: 8 subjects
Method in brief: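 Double-blind, placebo-controlled, 13 weeks of once-weekly s.c. dosing plus 5 weeks of follow-up. Monitored adverse events, hypoglycemic episodes, vital signs, ECG and physical examination. Laboratory tests covered hematology, biochemistry, calcitonin and urinalysis, and anti-drug antibodies were measured at follow-up. Every randomized subject given at least one dose was included in the safety analysis.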

[4] = SUSTAIN 6, no change with placebo, cited from earlier work
[5] = Anti-semaglutide antibodies; assay type: in vivo, human; conditions: both populations, 0.5 and 1.0 mg, at follow-up
[6] = Pulse rate change from baseline to end of treatment; assay type: in vivo, human
[7] = semaglutide 0.5 mg s.c. once weekly
[8] = semaglutide 1.0 mg s.c. once weekly
[9] = Japanese subjects, 0.5 mg, placebo 16.7%
[10] = Japanese subjects, 1.0 mg, placebo 16.7%

SMILES: CC[C@H](C)[C@H](NC(=O)[C@H](Cc1ccccc1)NC(=O)[C@H](CCC(=O)O)NC(=O)[C@H](CCCCNC(=O)COCCOCCNC(=O)COCCOCCNC(=O)CC[C@H](NC(=O)CCCCCCCCCCCCCCCCC(=O)O)C(=O)O)NC(=O)[C@H](C)NC(=O)[C@H](C)NC(=O)[C@H](CCC(N)=O)NC(=O)CNC(=O)[C@H](CCC(=O)O)NC(=O)[C@H](CC(C)C)NC(=O)[C@H](Cc1ccc(O)cc1)NC(=O)[C@H](CO)NC(=O)[C@H](CO)NC(=O)[C@@H](NC(=O)[C@H](CC(=O)O)NC(=O)[C@H](CO)NC(=O)[C@@H](NC(=O)[C@H](Cc1ccccc1)NC(=O)[C@@H](NC(=O)CNC(=O)[C@H](CCC(=O)O)NC(=O)C(C)(C)NC(=O)[C@@H](N)Cc1cnc[nH]1)[C@@H](C)O)[C@@H](C)O)C(C)C)C(=O)N[C@@H](C)C(=O)N[C@@H](Cc1c[nH]c2ccccc12)C(=O)N[C@@H](CC(C)C)C(=O)N[C@H](C(=O)N[C@@H](CCCNC(=N)N)C(=O)NCC(=O)N[C@@H](CCCNC(=N)N)C(=O)NCC(=O)O)C(C)C [Semaglutide]
- Half-life (t1/2) [1]: ~ 1 week
- Dose-corrected accumulation ratio ([2]; overall statement, once-weekly dosing, both races and doses): approximately 2
- Racc,DC,sema estimated race ratio [95% CI] (Japanese/Caucasian) ([2]; semaglutide 0.5 mg): 0.87 [0.78; 0.96]
- AUC0–168h,sema,SS estimated race ratio [95% CI] (Japanese/Caucasian) [2, 7]: 1.06 [0.92; 1.23]
- Cmax,sema,SS estimated race ratio [95% CI] (Japanese/Caucasian) [2, 7]: 1.06 [0.91; 1.23]
- Racc,DC,sema estimated race ratio [95% CI] (Japanese/Caucasian) ([2]; semaglutide 1.0 mg): 0.90 [0.82; 1.00]
- AUC0–168h,sema,SS estimated race ratio [95% CI] (Japanese/Caucasian) [2, 8]: 0.99 [0.85; 1.16]
- Cmax,sema,SS estimated race ratio [95% CI] (Japanese/Caucasian) [2, 8]: 1.02 [0.87; 1.19]
- Gastrointestinal disorders, proportion of subjects ([3]; Caucasian subjects, 0.5 mg, placebo 0.0%): 25.0%
- Adverse events, proportion of subjects ([3]; Caucasian subjects, 0.5 mg, placebo 33.3%): 50.0%
- Gastrointestinal disorders, proportion of subjects ([3]; Caucasian subjects, 1.0 mg, placebo 0.0%): 25.0%
- Adverse events, proportion of subjects ([3]; Caucasian subjects, 1.0 mg, placebo 33.3%): 62.5%
- Adverse events, proportion of subjects [3, 9]: 75.0%
- Gastrointestinal disorders, proportion of subjects [3, 9]: 62.5%
- Adverse events, proportion of subjects [3, 10]: 62.5%
- Gastrointestinal disorders, proportion of subjects [3, 10]: 37.5%
- Biochemistry parameters, including amylase, lipase and calcitonin ([3]; any of the treatment or race groups): No noticeable trends
- ECG readings or physical examinations ([3]; both populations, 0.5 and 1.0 mg): no clinically significant abnormalities
- Hypoglycemic events ([3]; both populations, 0.5 and 1.0 mg, during the trial): No hypoglycemic events were reported
- Severity of adverse events ([3]; both populations, 0.5 and 1.0 mg, none were severe): mild to moderate
- Mean pulse rate increase ([4]; semaglutide 0.5 mg): 2.1 bpm
- Mean pulse rate increase ([4]; semaglutide 1.0 mg): 2.4 bpm
- Development of anti-semaglutide antibodies [5]: No subjects developed anti-semaglutide antibodies
- Pulse rate increase from baseline to end of treatment ([6]; Caucasian subjects, 0.5 mg, placebo 2.8 bpm): 14.6 bpm
- Pulse rate increase from baseline to end of treatment ([6]; Caucasian subjects, 1.0 mg, placebo 2.8 bpm): 10.5 bpm
- Pulse rate increase from baseline to end of treatment ([6]; Japanese subjects, 0.5 mg, placebo decrease of 0.5 bpm): 8.5 bpm
- Pulse rate increase from baseline to end of treatment ([6]; Japanese subjects, 1.0 mg, placebo decrease of 0.5 bpm): 10.4 bpm
